Reference: ChEMBL document CHEMBL3352563, “Design, synthesis and molecular docking of substituted 3-hydrazinyl-3-oxo-propanamides as anti-tubercular agents” (Bioorg Med Chem Lett, 2014)
≈ marks a conversion by molar mass, not a printed value.

How the values were obtained:
[1] = test system: Mycobacterium tuberculosis; assay: Anti-tubercular activity against Mycobacterium tuberculosis H37Rv by resazurin microtitre assay; assay type: functional
Method in brief: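 Value is the minimum inhibitory concentration (MIC) found by the resazurin microtitre (REMA) method.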

[2] = molecular target: T1, Serine/threonine-protein kinase PknB (Mycobacterium tuberculosis, UniProt P9WI81); assay: Inhibition of Mycobacterium tuberculosis PknB
T1 sequence (P9WI81 whole entry): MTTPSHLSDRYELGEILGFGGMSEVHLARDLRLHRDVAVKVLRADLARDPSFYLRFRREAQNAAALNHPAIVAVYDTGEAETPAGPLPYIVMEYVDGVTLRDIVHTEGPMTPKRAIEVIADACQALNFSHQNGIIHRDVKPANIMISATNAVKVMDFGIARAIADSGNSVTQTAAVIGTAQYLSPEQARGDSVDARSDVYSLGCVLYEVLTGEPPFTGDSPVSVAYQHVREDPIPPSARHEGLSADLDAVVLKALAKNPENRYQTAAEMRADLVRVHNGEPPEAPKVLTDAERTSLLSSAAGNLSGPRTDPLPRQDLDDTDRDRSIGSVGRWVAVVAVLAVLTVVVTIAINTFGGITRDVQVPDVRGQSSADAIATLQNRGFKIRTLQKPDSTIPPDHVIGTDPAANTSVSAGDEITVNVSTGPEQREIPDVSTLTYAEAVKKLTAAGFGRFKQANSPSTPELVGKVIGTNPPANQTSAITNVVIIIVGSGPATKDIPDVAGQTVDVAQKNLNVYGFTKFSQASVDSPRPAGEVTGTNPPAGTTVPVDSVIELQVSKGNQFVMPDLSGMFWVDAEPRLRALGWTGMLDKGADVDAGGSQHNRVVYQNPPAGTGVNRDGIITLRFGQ

Question: How did the MIC [1] turn out when NNC(=O)CC(=O)Nc1ccccc1[N+](=O)[O-] was run?
Answer: > 100 µg/mL

Question: And the Ki [2]?
Answer: 22.9 µM

Question: What does the source list for NNC(=O)CC(=O)Nc1cccc([N+](=O)[O-])c1?
Answer: MIC [1]: > 100 µg/mL; Ki [2]: 12.5 µM

Question: What does the source list for NNC(=O)CC(=O)Nc1ccc(Cl)c(Cl)c1?
Answer: MIC [1]: > 100 µg/mL; Ki [2]: 9.21 µM

Question: For NNC(=O)CC(=O)NCc1ccco1, which MIC [1] is on record?
Answer: > 100 µg/mL

Question: And the Ki [2]?
Answer: 18.5 µM

Question: How did the MIC [1] turn out when NNC(=O)CC(=O)Nc1ccc(C(=O)O)cc1 was run?
Answer: 12.5 µg/mL (≈ 52.7 µM)

Question: And the Ki [2]?
Answer: 3.86 µM

Question: For NNC(=O)CC(=O)Nc1ccccc1C(=O)O, which MIC [1] is on record?
Answer: 50 µg/mL (≈ 211 µM)

Question: And the Ki [2]?
Answer: 7.32 µM

Question: For CCCCc1ccc(NC(=O)CC(=O)NN)cc1, which MIC [1] is on record?
Answer: 12.5 µg/mL (≈ 50.1 µM)

Question: What about the Ki [2] of the same molecule?
Answer: 26.5 µM

Question: With NNC(=O)CC(=O)Nc1cc(Cl)cc(Cl)c1 as the molecule, how does the MIC [1] read?
Answer: > 100 µg/mL

Question: What about the Ki [2] of the same molecule?
Answer: 7.68 µM

Question: COc1ccc(OC)c(NC(=O)CC(=O)NN)c1 was tested. Which MIC [1] did it give?
Answer: > 100 µg/mL

Question: And the Ki [2]?
Answer: 7.01 µM

Question: With CCCc1ccc(NC(=O)CC(=O)NN)cc1 as the molecule, how does the MIC [1] read?
Answer: 12.5 µg/mL (≈ 53.1 µM)

Question: What about the Ki [2] of the same molecule?
Answer: 9.04 µM

Question: CO[C@H]1/C=C/O[C@@]2(C)Oc3c(C)c(O)c4c(O)c(c(/C=N/N5CCN(C)CC5)c(O)c4c3C2=O)NC(=O)/C(C)=C\C=C\[C@H](C)[C@H](O)[C@@H](C)[C@@H](O)[C@@H](C)[C@H](OC(C)=O)[C@@H]1C [RIFAMPIN] was tested. Which MIC [1] did it give?
Answer: 0.01 µg/mL (≈ 0.0122 µM)

Question: NNC(=O)CC(=O)Nc1ccc(F)c(Cl)c1 was tested. Which MIC [1] did it give?
Answer: 50 µg/mL (≈ 204 µM)

Question: And the Ki [2]?
Answer: 3.53 µM

Question: Which MIC [1] does the source give for NNC(=O)CC(=O)Nc1ccc([N+](=O)[O-])cc1[N+](=O)[O-] here?
Answer: > 100 µg/mL

Question: What about the Ki [2] of the same molecule?
Answer: 6.38 µM

Question: How did the MIC [1] turn out when NNC(=O)c1ccncc1 [ISONIAZID] was run?
Answer: 0.02 µg/mL (≈ 0.146 µM)

Question: With COc1ccc(NC(=O)CC(=O)NN)c(OC)c1 as the molecule, how does the MIC [1] read?
Answer: > 100 µg/mL

Question: What about the Ki [2] of the same molecule?
Answer: 5.25 µM

Question: For NNC(=O)CC(=O)Nc1ccc([N+](=O)[O-])cc1, which MIC [1] is on record?
Answer: > 100 µg/mL

Question: What about the Ki [2] of the same molecule?
Answer: 10.8 µM

Question: How did the MIC [1] turn out when CCN(CC)c1ccc(NC(=O)CC(=O)NN)cc1 was run?
Answer: 100 µg/mL (≈ 378 µM)

Question: What about the Ki [2] of the same molecule?
Answer: 13.1 µM

Question: How did the MIC [1] turn out when NNC(=O)CC(=O)Nc1ccc(S(=O)(=O)O)cc1 was run?
Answer: 50 µg/mL (≈ 183 µM)

Question: And the Ki [2]?
Answer: 7.59 µM
